In ChEMBL document CHEMBL4477213, “Discovery and Optimization of Quinazolinone-pyrrolopyrrolones as Potent and Orally Bioavailable Pan-Pim Kinase Inhibitors” (J Med Chem, 2016):
Values after ≈ are worked out from the molar mass of the structure shown.

Legend:
[1] = Volume of distribution at steady state in rat at 2 mg/kg, iv or 5 mg/kg, po; type: ADME, organism-based; conditions: in vivo, read-out: Vdss
[2] = Apparent permeability in pig LLC-PK1 cells; type: ADME, cell-based, Sus scrofa
[3] = organism: Bos taurus; experiment: Inhibition of bovine I1-receptor assessed as remaining enzyme activity at 10 uM relative to untreated control
[4] = tested on: Mus musculus; experiment: In vivo inhibition of pan Pim in SCID-bg mouse xenografted with human KMS-12-BM cells assessed as phosphorylation of BAD peptide at Serine 112 residue at 10 mg/kg, po qd measured at 24 hrs post dose relative to control; type: functional; design: scale not given: the % may be the effect or the level left
[5] = tested on: Mus musculus; experiment: In vivo inhibition of pan Pim in SCID-bg mouse xenografted with human KMS-12-BM cells assessed as phosphorylation of BAD peptide at Serine 112 residue at 25 mg/kg, po qd measured at 4 hrs post dose relative to control; type: functional; design: scale not given: the % may be the effect or the level left
[6] = tested on: Mus musculus; experiment: In vivo inhibition of pan Pim in SCID-bg mouse xenografted with human KMS-12-BM cells assessed as phosphorylation of BAD peptide at Serine 112 residue at 25 mg/kg, po qd measured at 12 hrs post dose relative to control; type: functional; design: scale not given: the % may be the effect or the level left
[7] = tested on: KMS-12-BM; experiment: Antitumor activity against human KMS-12-BM cells xenografted in po dosed SCID-bg mouse assessed as tumor growth inhibition administered once daily measured twice per week; type: functional, organism-based
[8] = tested on: Mus musculus; experiment: In vivo inhibition of pan Pim in SCID-bg mouse xenografted with human KMS-12-BM cells assessed as phosphorylation of BAD peptide at Serine 112 residue at 100 mg/kg, po qd measured at 12 hrs post dose relative to control; type: functional; design: scale not given: the % may be the effect or the level left
[9] = target: Dual specificity protein kinase CLK4 (Homo sapiens) (UniProt Q9HAZ1); experiment: Inhibition of human CLK4 (135 to 481 residues) expressed in bacterial system assessed as remaining enzyme activity at 1 uM by KINOMEScan assay relative to control
[10] = tested on: Mus musculus; experiment: In vivo inhibition of pan Pim in SCID-bg mouse xenografted with human KMS-12-BM cells assessed as phosphorylation of BAD peptide at Serine 112 residue at 10 mg/kg, po qd measured at 1 hr post dose relative to control; type: functional; design: scale not given: the % may be the effect or the level left
[11] = Aqueous solubility of the compound in FaSIF at pH 6.8 after 1 hr by LC/MS analysis
[12] = Aqueous solubility of the compound in PBS at pH 7.4 after 1 hr by LC/MS analysis; type: physicochemical
Method in brief: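 The compound was dried down from DMSO and taken up in 1x PBS (pH 7.4) or FaSIF (pH 6.8). Samples were shaken 1 h, equilibrated at RT for 72 h, then centrifuged.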

[13] = tested on: KMS-12-BM; experiment: Antitumor activity against human KMS-12-BM cells xenografted in SCID-bg mouse assessed as tumor growth inhibition at 100 mg/kg, po qd measured twice per week; type: functional; conditions: read-out: TGI
[14] = tested on: Mus musculus; experiment: In vivo inhibition of pan Pim in SCID-bg mouse xenografted with human KMS-12-BM cells assessed as phosphorylation of BAD peptide at Serine 112 residue at 100 mg/kg, po qd measured at 1 hr post dose relative to control; type: functional; design: scale not given: the % may be the effect or the level left
[15] = target: T1, Mitogen-activated protein kinase 12 (Homo sapiens) (UniProt P53778); experiment: Inhibition of full length human p38-gamma expressed in bacterial system assessed as remaining enzyme activity at 1 uM by KINOMEScan assay relative to control
T1 sequence (whole entry): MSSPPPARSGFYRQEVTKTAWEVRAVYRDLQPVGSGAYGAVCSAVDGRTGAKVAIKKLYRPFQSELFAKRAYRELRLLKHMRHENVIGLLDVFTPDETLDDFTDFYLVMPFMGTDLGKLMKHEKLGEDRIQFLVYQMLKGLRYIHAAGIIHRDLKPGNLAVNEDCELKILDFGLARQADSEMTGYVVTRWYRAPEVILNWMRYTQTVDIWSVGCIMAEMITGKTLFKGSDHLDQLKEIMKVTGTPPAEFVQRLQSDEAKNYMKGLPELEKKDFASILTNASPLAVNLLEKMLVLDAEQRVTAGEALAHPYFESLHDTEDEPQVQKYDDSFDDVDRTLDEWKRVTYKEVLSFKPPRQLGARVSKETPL

[16] = tested on: Mus musculus; experiment: In vivo inhibition of pan Pim in SCID-bg mouse xenografted with human KMS-12-BM cells assessed as phosphorylation of BAD peptide at Serine 112 residue at 100 mg/kg, po qd measured at 24 hrs post dose relative to control; type: functional; design: scale not given: the % may be the effect or the level left
[17] = tested on: KMS-12-BM; experiment: Antitumor activity against human KMS-12-BM cells xenografted in SCID-bg mouse assessed as tumor growth inhibition at 10 mg/kg, po qd measured twice per week; type: functional; conditions: read-out: TGI
[18] = tested on: Mus musculus; experiment: In vivo inhibition of pan Pim in SCID-bg mouse xenografted with human KMS-12-BM cells assessed as phosphorylation of BAD peptide at Serine 112 residue at 50 mg/kg, po qd measured at 4 hrs post dose relative to control; type: functional; design: scale not given: the % may be the effect or the level left
[19] = target: Casein kinase II subunit alpha (Homo sapiens) (UniProt P68400); experiment: Inhibition of full length human CSNK2A1 expressed in mammalian system assessed as remaining enzyme activity at 1 uM by KINOMEScan assay relative to control
[20] = Oral bioavailability in rat at 5 mg/kg; type: ADME, organism-based; conditions: in vivo
[21] = tested on: Mus musculus; experiment: In vivo inhibition of pan Pim in SCID-bg mouse xenografted with human KMS-12-BM cells assessed as phosphorylation of BAD peptide at Serine 112 residue at 25 mg/kg, po qd measured at 24 hrs post dose relative to control; type: functional; design: scale not given: the % may be the effect or the level left
[22] = tested on: Mus musculus; experiment: In vivo inhibition of pan Pim in SCID-bg mouse xenografted with human KMS-12-BM cells assessed as phosphorylation of BAD peptide at Serine 112 residue at 50 mg/kg, po qd measured at 1 hr post dose relative to control; type: functional; design: scale not given: the % may be the effect or the level left
[23] = tested on: Mus musculus; experiment: In vivo inhibition of pan Pim in SCID-bg mouse xenografted with human KMS-12-BM cells assessed as phosphorylation of BAD peptide at Serine 112 residue at 50 mg/kg, po qd measured at 24 hrs post dose relative to control; type: functional; design: scale not given: the % may be the effect or the level left
[24] = tested on: Mus musculus; experiment: In vivo inhibition of pan Pim in SCID-bg mouse xenografted with human KMS-12-BM cells assessed as plasma concentration required for reduction of BAD peptide phosphorylation at Serine 112 residue at 10 to 100 mg/kg, po qd measured after 1 to 24 hrs post dose; type: functional, organism-based
[25] = tested on: Mus musculus; experiment: In vivo inhibition of pan Pim in SCID-bg mouse xenografted with human KMS-12-BM cells assessed as phosphorylation of BAD peptide at Serine 112 residue at 25 mg/kg, po qd measured at 8 hrs post dose relative to control; type: functional; design: scale not given: the % may be the effect or the level left
[26] = Volume of distribution at steady state in dog at 0.3 mg/kg, iv; type: ADME, organism-based, Canis lupus familiaris; conditions: in vivo, read-out: Vdss
[27] = target: Dual specificity tyrosine-phosphorylation-regulated kinase 1A (Homo sapiens) (UniProt Q13627); experiment: Inhibition of human DYRK1A (129 to 509 residues) expressed in mammalian system assessed as remaining enzyme activity at 1 uM by KINOMEScan assay relative to control

Casein kinase II subunit alpha (Homo sapiens), sequence (P68400 whole entry, looked up): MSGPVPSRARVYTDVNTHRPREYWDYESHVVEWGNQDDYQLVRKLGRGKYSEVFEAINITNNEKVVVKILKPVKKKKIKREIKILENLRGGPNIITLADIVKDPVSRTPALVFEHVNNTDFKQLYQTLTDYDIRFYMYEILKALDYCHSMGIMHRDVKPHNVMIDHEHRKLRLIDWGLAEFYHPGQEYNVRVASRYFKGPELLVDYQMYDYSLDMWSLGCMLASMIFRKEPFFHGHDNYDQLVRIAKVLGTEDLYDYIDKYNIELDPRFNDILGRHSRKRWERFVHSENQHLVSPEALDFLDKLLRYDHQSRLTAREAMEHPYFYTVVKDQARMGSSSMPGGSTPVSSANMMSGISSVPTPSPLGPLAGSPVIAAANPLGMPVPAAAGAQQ
Dual specificity protein kinase CLK4 (Homo sapiens), sequence (Q9HAZ1 whole entry, looked up, the tested form may be a part): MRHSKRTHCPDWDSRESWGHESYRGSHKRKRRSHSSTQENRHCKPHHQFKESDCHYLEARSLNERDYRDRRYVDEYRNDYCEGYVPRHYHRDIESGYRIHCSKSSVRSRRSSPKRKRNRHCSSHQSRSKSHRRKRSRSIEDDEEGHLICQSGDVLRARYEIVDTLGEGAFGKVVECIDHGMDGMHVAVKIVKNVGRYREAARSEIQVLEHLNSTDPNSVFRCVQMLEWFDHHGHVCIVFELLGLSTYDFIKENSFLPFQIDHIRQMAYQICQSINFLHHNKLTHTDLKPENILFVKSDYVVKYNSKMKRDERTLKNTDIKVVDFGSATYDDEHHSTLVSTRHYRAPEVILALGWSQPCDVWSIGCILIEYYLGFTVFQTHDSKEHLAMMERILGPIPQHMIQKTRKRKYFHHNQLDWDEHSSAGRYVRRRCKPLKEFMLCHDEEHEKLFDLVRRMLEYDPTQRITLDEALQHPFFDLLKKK

Vd [1]: 1.5 L/kg
Papp [2]: 44 ×10⁻⁶ cm/s
Activity [3]: < 10%
Activity [9]: 0.2%
solubility at 1 h [11]: 104 µM (≈ 38 µg/mL)
solubility at 1 h [12]: 60 µM (≈ 21.9 µg/mL)
Activity [15]: 0.9%
Activity [19]: 3.5%
bioavailability [20]: 39%
EC50 [24]: 254 nM
Vd [26]: 1 L/kg
Activity [27]: 6%
SMILES: C[C@H]1NC(=O)c2cc(-c3cccc4c(=O)n(C)c(NC(C)(C)C)nc34)[nH]c21
Activity [4]: 0%
Activity [5]: 60%
Activity [6]: 37%
TGI [7]: Dose-dependent effect
Activity [8]: 66%
Activity [10]: 52%
inhibition in vivo at 100 mg/kg [13]: 95%
Activity [14]: 61%
Activity [16]: 21%
inhibition in vivo at 10 mg/kg [17]: 30%
Activity [18]: 66%
Activity [21]: 0%
Activity [22]: 61%
Activity [23]: 10%
Activity [25]: 60%
